From ChEMBL document CHEMBL1250490, “Synthesis, characterization, antiamoebic activity and cytotoxicity of novel series of pyrazoline derivatives bearing quinoline tail” (Eur J Med Chem, 2010)
pIC50: −log10 of the molar value.

Tested on: MCF7
Experiment: Cytotoxicity against human MCF7 cells after 48 hrs by MTT assay
Type: cell-based
Conditions: MCF7, 48 h
In short: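 MCF-7 cells were kept as monolayers in DMEM with 10% fetal calf serum and penicillin. They were plated at 1.2×10⁴ cells/well and grown 48 h before dosing. Compounds were dissolved as 20% DMSO stocks and diluted in complete medium. After 48 h exposure, MTT was added for 4 h at 37 °C and dissolved in DMSO. Absorbance was read at 570 nm (reference 655 nm); viability is relative to untreated cells. Triplicate, repeated thrice.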

`Cc1ncc([N+](=O)[O-])n1CCO` [METRONIDAZOLE] gave a pIC50 of under 4.00.
